Measured values reported in ChEMBL document CHEMBL4765378, “Discovery of simplified benzazole fragments derived from the marine benzosceptrin B as necroptosis inhibitors involving the receptor interacting protein Kinase-1” (Eur J Med Chem, 2020).

Columns and labels:
[1] = system: TERT-RPE1; assay: Cytotoxicity against human TERT-RPE1 cells assessed as increase in LDH release at 0.01 to 50 uM measured after 24 hrs by CyQUANT reagent based assay; assay type: cell-based; conditions: tert-rpe1, 24 h, dose 0.01-50 µM
Outline: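 hTERT RPE-1 cells (DMEM-F12-Glutamax, 10% FCS, 37 °C, 5% CO2) exposed 24 h to compound from 0.01 to 50 μM; viability measured.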

[2] = biological target: Dual specificity tyrosine-phosphorylation-regulated kinase 1A (Rattus norvegicus, UniProt Q63470); assay: Inhibition of recombinant rat DYRK1A kinase domain (1 to 499 residues) expressed in bacterial expression system using KKISGRLSPIMTEQ as substrate by ADP-glo assay
[3] = biological target: Tyrosine-protein kinase ABL1 (Homo sapiens, UniProt P00519); assay: Inhibition of recombinant human ABL1 (118 to 535 residues) expressed in baculovirus infected Sf9 insect cells using EAIYAAPFAKKK as substrate by ADP-glo assay
Sequence of Tyrosine-protein kinase ABL1 (P00519 whole entry, the tested form may be a part): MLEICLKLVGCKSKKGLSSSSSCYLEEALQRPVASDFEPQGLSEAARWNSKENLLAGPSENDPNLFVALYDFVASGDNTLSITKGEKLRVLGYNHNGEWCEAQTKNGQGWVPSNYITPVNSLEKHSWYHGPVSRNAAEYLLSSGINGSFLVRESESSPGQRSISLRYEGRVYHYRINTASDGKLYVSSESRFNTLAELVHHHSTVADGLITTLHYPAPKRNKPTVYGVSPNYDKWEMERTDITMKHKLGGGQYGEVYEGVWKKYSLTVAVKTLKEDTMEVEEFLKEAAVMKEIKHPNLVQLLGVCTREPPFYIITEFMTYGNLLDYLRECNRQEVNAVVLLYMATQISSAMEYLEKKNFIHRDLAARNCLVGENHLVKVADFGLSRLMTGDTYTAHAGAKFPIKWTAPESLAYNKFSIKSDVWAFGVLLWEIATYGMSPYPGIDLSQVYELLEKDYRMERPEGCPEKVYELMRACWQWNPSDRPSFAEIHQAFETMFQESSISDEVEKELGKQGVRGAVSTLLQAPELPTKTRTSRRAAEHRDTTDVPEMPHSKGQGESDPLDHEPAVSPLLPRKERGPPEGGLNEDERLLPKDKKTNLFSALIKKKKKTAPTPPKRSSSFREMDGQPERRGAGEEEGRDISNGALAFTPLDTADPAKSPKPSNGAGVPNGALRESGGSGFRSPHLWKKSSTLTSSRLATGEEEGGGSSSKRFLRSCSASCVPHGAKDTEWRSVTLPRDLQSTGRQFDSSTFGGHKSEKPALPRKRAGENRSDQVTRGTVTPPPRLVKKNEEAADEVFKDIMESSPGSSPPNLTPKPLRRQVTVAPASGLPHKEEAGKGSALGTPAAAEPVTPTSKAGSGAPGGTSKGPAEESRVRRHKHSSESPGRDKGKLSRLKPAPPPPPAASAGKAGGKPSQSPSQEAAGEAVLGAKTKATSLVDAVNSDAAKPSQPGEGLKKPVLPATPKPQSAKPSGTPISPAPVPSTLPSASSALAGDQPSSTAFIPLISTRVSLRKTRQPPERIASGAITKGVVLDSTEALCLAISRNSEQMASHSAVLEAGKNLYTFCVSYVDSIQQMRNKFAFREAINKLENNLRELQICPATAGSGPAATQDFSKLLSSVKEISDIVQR

[4] = biological target: Cyclin-dependent kinase 5/CDK5 activator 1 (Homo sapiens, UniProt Q00535); assay: Inhibition of human recombinant CDK5/p25 expressed in bacterial expression using histone H1 as substrate by ADP-glo assay
Sequence of Cyclin-dependent kinase 5/CDK5 activator 1 (Q00535 whole entry): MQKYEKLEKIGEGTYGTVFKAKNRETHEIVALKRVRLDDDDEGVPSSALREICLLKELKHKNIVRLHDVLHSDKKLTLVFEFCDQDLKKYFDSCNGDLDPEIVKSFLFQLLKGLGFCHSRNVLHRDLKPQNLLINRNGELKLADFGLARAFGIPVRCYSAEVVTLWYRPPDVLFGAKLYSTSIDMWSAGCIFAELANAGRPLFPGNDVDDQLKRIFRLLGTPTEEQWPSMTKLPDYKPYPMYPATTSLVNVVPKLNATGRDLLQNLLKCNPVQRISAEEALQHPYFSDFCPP
Sequence of Cyclin-dependent kinase 5/CDK5 activator 1 (Q15078 whole entry, further chain): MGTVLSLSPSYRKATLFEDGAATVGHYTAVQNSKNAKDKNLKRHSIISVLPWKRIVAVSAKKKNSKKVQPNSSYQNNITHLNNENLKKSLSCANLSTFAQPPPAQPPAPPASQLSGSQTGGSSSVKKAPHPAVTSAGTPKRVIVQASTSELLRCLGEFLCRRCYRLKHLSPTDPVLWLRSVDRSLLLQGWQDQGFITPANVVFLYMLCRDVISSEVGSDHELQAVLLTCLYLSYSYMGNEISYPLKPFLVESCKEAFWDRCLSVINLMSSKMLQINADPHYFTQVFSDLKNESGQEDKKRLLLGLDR

[5] = Cytotoxicity against human FADD-deficient Jurkat I 2.1 cells assessed as reduction in cell viability at 10 uM measured after 24 hrs by MTS assay; assay type: cell-based; conditions: jurkat i 2.1, 24 h
[6] = biological target: Receptor-interacting serine/threonine-protein kinase 3 (Homo sapiens, UniProt Q9Y572); assay: Inhibition of recombinant human RIPK3 expressed in baculovirus infected Sf9 insect cells using myelin basic protein as substrate by ADP-Glo assay
Sequence of Receptor-interacting serine/threonine-protein kinase 3 (Q9Y572 whole entry): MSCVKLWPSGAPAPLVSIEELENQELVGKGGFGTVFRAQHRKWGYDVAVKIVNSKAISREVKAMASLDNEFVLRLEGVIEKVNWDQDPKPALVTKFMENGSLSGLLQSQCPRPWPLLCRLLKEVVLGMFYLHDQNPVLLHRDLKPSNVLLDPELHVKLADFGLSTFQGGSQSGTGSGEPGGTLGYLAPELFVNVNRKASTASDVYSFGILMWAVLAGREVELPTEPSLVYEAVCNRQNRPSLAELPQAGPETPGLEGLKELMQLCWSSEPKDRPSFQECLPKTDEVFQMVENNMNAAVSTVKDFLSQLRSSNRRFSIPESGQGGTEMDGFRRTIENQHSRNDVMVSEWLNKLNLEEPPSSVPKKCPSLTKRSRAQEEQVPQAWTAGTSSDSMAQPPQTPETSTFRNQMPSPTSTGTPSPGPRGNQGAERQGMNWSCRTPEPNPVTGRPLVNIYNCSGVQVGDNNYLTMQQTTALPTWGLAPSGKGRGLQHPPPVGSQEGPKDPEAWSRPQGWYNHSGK

[7] = biological target: CDK9/cyclin T1 (Homo sapiens, UniProt P50750); assay: Inhibition of human recombinant CDK9/cyclin T expressed in baculovirus infected Sf9 insect cells using YSPTSPSYSPTSPSYSPTSPSKKKK as substrate by ADP-glo assay
Sequence of CDK9/cyclin T1 (O60563 whole entry, canonical isoform): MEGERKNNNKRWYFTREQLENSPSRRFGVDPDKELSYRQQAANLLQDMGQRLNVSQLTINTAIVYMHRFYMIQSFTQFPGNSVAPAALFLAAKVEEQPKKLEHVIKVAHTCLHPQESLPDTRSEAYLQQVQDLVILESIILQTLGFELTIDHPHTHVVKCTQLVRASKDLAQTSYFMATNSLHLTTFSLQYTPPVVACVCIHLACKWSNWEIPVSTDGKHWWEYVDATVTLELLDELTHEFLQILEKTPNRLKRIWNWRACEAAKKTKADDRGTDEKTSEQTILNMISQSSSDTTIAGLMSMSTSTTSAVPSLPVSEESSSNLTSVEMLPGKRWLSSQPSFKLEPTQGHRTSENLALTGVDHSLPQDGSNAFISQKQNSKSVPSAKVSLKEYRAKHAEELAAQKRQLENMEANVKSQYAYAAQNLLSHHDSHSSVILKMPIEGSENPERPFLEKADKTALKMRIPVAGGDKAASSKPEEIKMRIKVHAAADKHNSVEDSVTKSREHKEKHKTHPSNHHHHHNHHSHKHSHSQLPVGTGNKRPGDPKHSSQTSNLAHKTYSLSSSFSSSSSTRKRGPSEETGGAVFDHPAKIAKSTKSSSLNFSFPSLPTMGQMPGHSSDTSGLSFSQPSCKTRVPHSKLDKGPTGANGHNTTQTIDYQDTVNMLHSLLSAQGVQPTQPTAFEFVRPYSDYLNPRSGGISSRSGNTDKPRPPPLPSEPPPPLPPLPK
Sequence of CDK9/cyclin T1 (P50750 whole entry, canonical isoform): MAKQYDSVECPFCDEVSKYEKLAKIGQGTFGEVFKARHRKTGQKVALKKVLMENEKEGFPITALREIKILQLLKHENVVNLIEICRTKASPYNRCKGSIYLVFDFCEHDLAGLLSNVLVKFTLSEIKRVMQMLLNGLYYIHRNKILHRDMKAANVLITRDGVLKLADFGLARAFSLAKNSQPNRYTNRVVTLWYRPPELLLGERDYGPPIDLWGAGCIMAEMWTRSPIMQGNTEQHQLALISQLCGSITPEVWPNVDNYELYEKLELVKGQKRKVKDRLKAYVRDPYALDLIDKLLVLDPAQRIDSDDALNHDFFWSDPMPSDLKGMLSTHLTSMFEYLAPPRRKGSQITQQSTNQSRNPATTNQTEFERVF

[8] = biological target: Casein kinase I isoform epsilon (Homo sapiens, UniProt P49674); assay: Inhibition of recombinant human CK1epsilon expressed in baculovirus infected Sf9 insect cells using RRKHAAIGSpAYSITA as substrate by ADP-glo assay
Sequence of Casein kinase I isoform epsilon (P49674 whole entry, canonical isoform): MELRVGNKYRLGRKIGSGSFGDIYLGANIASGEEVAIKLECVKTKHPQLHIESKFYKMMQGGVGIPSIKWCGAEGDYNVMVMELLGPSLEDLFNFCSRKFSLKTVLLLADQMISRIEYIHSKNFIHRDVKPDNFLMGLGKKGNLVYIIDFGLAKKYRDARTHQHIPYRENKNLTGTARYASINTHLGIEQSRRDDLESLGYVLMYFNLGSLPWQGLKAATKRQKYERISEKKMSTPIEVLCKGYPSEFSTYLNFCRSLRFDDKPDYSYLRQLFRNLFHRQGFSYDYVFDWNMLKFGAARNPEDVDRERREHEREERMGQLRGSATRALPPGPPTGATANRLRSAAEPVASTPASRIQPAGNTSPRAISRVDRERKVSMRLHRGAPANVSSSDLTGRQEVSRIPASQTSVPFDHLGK

[9] = biological target: Serine/threonine-protein kinase pim-1 (Homo sapiens, UniProt P11309); assay: Inhibition of recombinant human PIM1 expressed in bacterial expression system using histone H1 as substrate by ADP-glo assay
Sequence of Serine/threonine-protein kinase pim-1 (P11309 whole entry): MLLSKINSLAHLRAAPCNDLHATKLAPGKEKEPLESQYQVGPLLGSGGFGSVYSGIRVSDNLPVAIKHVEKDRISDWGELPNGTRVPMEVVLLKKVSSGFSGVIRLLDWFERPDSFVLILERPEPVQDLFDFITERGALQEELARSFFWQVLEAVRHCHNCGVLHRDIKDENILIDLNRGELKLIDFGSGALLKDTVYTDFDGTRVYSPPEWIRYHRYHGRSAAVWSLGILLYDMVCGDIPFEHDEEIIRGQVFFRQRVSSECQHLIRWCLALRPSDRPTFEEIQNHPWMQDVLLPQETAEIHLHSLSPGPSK

[10] = biological target: T1, Receptor-interacting serine/threonine-protein kinase 1 (Homo sapiens) (UniProt Q13546); assay: Inhibition of RIPK1 in human FADD-deficient Jurkat I 2.1 cells assessed as protection against TNFalpha-induced necroptosis measured after 24 hrs by MTS assay
T1 sequence (whole entry): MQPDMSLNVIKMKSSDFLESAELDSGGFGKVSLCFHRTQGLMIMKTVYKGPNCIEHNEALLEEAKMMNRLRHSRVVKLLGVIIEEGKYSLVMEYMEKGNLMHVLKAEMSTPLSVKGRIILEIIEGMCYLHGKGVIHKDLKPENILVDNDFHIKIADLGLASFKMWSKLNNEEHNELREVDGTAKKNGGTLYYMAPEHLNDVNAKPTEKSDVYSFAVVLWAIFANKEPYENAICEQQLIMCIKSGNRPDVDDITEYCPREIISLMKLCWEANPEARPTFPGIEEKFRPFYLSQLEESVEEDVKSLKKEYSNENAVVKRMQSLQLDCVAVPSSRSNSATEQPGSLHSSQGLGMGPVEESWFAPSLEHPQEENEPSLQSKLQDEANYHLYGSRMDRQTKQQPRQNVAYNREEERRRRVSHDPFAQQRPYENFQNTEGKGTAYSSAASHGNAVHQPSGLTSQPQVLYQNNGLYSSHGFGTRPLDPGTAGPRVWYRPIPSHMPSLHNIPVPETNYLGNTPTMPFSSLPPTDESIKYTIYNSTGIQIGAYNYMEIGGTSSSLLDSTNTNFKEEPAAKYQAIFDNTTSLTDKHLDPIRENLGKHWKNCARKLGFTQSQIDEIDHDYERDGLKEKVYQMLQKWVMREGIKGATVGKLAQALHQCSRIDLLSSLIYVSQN

[11] = biological target: T1, Receptor-interacting serine/threonine-protein kinase 1 (Homo sapiens); assay: (§1) Inhibition of recombinant human RIPK1 kinase domain (8 to 322 residues) using myelin basic protein as substrate measured after 120 mins by [gamma-32P]ATP based scintillation counting method
[12] = biological target: T2, Receptor-interacting serine/threonine-protein kinase 1 (Homo sapiens, UniProt Q13546); assay: as §1
T2 sequence (Q13546 whole entry): T1 sequence (whole entry)

[13] = biological target: CDK2/Cyclin A2 (Homo sapiens, UniProt P24941); assay: Inhibition of human CDK2/cyclin A using histone H1 as substrate by ADP-glo assay; assay type: protein-complex assay
[14] = biological target: T1, Receptor-interacting serine/threonine-protein kinase 1 (Homo sapiens); assay: Inhibition of RIPK1 in human FADD-deficient Jurkat I 2.1 cells assessed as protection against TNFalpha-induced necroptosis by measuring remaining viable cells at 10 uM measured after 24 hrs by MTS assay relative to TNFalpha; assay type: cell-based
Outline: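 FADD-deficient Jurkat cells co-treated 24 h with 10 ng/ml human recombinant TNF-α and 10 μM compound; MTS viability normalized to DMSO control (100%); protection delta = viability with TNF-α plus compound minus viability with TNF-α alone (negative if toxic); n = 3.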

[15] = biological target: Aurora kinase B (Homo sapiens, UniProt Q96GD4); assay: Inhibition of recombinant human AURKB expressed in baculovirus infected Sf9 insect cells using myelin basic protein as substrate by ADP-Glo assay
Sequence of Aurora kinase B (Q96GD4 whole entry): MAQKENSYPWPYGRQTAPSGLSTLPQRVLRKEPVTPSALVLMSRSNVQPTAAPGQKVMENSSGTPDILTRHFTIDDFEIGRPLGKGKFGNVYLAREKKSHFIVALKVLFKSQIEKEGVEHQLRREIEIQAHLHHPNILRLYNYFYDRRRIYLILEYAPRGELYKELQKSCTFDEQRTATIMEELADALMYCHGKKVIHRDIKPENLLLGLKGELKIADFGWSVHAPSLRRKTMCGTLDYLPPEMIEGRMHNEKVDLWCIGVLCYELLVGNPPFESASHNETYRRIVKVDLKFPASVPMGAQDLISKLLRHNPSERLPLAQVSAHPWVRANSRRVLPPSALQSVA

| SMILES | Activity [1] | IC50 [2] [µM] | IC50 [3] [µM] | IC50 [4] [µM] | Activity [5] | IC50 [6] [µM] | IC50 [7] [µM] | IC50 [8] [µM] | IC50 [9] [µM] | inhibition [10] | inhibition [11] | IC50 [12] [µM] | IC50 [13] [µM] | Activity [14] [%] | IC50 [15] [µM] |
| --- | --- | --- | --- | --- | --- | --- | --- | --- | --- | --- | --- | --- | --- | --- | --- |
| CCCCNc1nc2ccc([N+](=O)[O-])cc2[nH]1 | Non-Toxic | 1.8 | > 10 | > 10 | Non-Toxic | > 10 | 0.48 | > 10 | > 10 | Dose-dependent effect | Dose-dependent effect | 12.1 | > 10 | 56.9 | > 10 |
| CCCCNc1nc2cc([N+](=O)[O-])ccc2s1 | Non-Toxic | 2.21 | > 10 | > 10 | Non-Toxic | > 10 | > 10 | > 10 | > 10 | Dose-dependent effect | Dose-dependent effect | 2.89 | > 10 | 56.1 | > 10 |
